STAT3 blocker = IL-6 driven STAT3 reporter inhibitors, primary screen, U3A cells, luciferase, luminescence, MLSCN library. IL-6 STAT3-luciferase reporter; host cell line lacks STAT1. inhibition, % at 5.5 µM. 190,000 compounds, 0.89% hits. AID 862, 2007;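 active = inhibition above the mean inhibition across all screened compounds plus 3 SD, cut at about 44% in these data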;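 also: 0% = DMSO only wells and 100% = 100 µM nifuroxazide control wells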
TRAIL sens C8 = viability loss with TRAIL in NB7+C8 cells, primary screen, TRAIL sensitizer project, cell-based, ATPlite luminescence; AID 624354, 2012; 360,000 compounds, 1% hits; inhibition (viability loss, TRAIL sensitization), % at 10 µM;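 active = compounds causing at least 50% loss of cell viability in the single-dose screen, relative to plate controls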
FLuc stim CS = FLuc activators, initial screening, artefact control for FLuc-dependent activation tests, biochemical, ATPlite luminescence. ATPlite luciferase biochemical, 10 min; 0 = ATP-free wells, 1 = DMSO control. Luciferin 4-monooxygenase (Photinus pyralis), P08659. 200,000 tested, under 10 active. activation factor at 10 µM;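 active = luciferase activation factor, scaled between plate controls, of at least 2 with compound at 10 µM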
Target sequence (P08659 whole entry, looked up): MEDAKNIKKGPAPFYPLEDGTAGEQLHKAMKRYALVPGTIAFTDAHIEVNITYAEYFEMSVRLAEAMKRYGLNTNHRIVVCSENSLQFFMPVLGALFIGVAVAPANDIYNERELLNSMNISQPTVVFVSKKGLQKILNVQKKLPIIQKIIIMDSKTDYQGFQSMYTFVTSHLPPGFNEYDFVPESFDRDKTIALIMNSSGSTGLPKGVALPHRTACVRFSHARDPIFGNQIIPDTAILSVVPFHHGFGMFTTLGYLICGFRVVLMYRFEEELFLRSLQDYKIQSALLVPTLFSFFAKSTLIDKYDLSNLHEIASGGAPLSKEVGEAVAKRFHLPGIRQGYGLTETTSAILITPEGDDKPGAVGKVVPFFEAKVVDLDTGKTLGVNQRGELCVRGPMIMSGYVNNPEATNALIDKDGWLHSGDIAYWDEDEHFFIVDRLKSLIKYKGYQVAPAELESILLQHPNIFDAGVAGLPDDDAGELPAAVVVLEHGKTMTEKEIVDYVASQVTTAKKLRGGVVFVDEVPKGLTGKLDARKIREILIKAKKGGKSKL
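Material: Luciferase/luciferin reagent mix; Doses: test compounds dosed from 2 mM stocks in 100% DMSO; Schedule: 10 min incubation after luciferase reagent addition, room temperature; Measured by: luminescence from luciferase reaction; Read-out: luminescence gain marking luciferase activators.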
HSP90 refold inh = HSP90 inhibitors, primary screen, cell lysate, luminescence; inhibition, % at 5.6 µM; AID 1789, 2009; Heat shock protein HSP 90 (rabbit reticulocyte lysate; luciferase refolding); 290,000 compounds, 0.91% hits; Rabbit reticulocyte lysate, luciferase refolding luminescence, 3 h;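 active = inhibition above the screen-wide mean plus 3 SD, computed separately per campaign, cut at about 16% in these data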;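 also: 0% = DMSO wells and 100% = 60 µM geldanamycin wells; inhibitors lower the luminescence because luciferase stays unfolded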
PPC-1+TRAIL kill = compounds killing PPC-1 cancer cells with TRAIL present, primary screen, TRAIL potentiator project, ATPLite luminescence, uHTS; PPC-1 cells + TRAIL, ATPLite viability luminescence; cell killing (% activity), % at 4 µM or 5 µM; 220,000 compounds, 0.41% hits; AID 1443, 2008;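 active = cell killing above 50% in the first pass at 4 µM, then a duplicate retest at 5 µM averaging 50% or more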;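 also: plate controls were cells with TRAIL plus DMSO for no effect and medium-only wells lacking cells for full effect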
FLuc inh counter = firefly luciferase enzyme inhibitors, primary screen, artefact control for luciferase-based inhibitor screens, biochemical, luminescence, ATPLite. 200,000 compounds, 1.5% hits. AID 1006, 2008. inhibition, % at 10 µM. 10 min. Luciferin 4-monooxygenase (Photinus pyralis), P08659;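 active = inhibition above about 50% when tested at 10 µM, limit read from the data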
HSP90 confirm = HSP90 inhibitors, confirmation, cell lysate, luminescence. shares compounds with HSP90 refold inh. rabbit reticulocyte lysate, luciferase refolding luminescence, 3 h. inhibition, % at 5.9 µM. 2,300 compounds, 64% hits. AID 1846, 2009; in the data active = inhibition above about 18%;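 also: 0% = vehicle wells and 100% = reference inhibitor wells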
luciferase ctr = firefly luciferase inhibitors, HSP90 counter-screen, confirmation, artefact control for HSP90 inhibitor project, biochemical, luminescence, triplicate | shares compounds with HSP90 refold inh | AID 1847, 2009 | inhibition, % at 5.9 µM | purified native firefly luciferase | 2,300 compounds, 48% hits;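 active = inhibition above the mean inhibition of all tested sample wells plus 3 SD, cut at about 10% in these data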;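 also: 0% = DMSO with luciferase and 100% = wells lacking luciferase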
An asterisk follows results filed as active; · = not tested or not shown. Rows were chosen to be rich in hits. Some 2.2% of all compounds tested hit in one or more screens of this group.

SMILES | STAT3 blocker | TRAIL sens C8 | FLuc stim CS | HSP90 refold inh | PPC-1+TRAIL kill | FLuc inh counter | HSP90 confirm | luciferase ctr
Cc1ccc(Cc2cnc(NC(=O)c3cccs3)s2)cc1 | 4.9 | 25.1 | 0.9 | 3.5 | 14.8 | 9.1 | · | ·
CCc1nc2c(OCc3cc(Cl)cc(Cl)c3)cccn2c1N(C)C(=O)c1ccc(C)cc1 | · | 3.4 | · | · | · | · | · | ·
CC(C)(C)n1ncc2c(=O)n(CC(=O)NCc3ccccc3)cnc21 | -2.1 | 12.4 | 0.7 | 21.2* | 11.3 | 33.8 | 37.0* | 33.7*
CC(=O)c1ccc(NC(=S)N2CCCCCC2)cc1 | 10.9 | 49.2 | 0.9 | -3.4 | 36.1 | 9.0 | · | ·
O=C(NC(=S)Nc1cccc2c(O)cccc12)c1ccccc1[N+](=O)[O-] | · | -10.7 | · | 35.1* | · | · | 9.3 | 3.7
COc1cc2c(cc1OC)C(CNC(=O)C=Cc1cc(OC)c(OC)c(OC)c1)C2 (stereo unspecified) | · | -2.5 | · | · | · | · | · | ·
Cc1ccc(N2CC(C(=O)Nc3cccnc3)CC2=O)cc1C (stereo unspecified) | · | -12.8 | · | 5.3 | · | · | · | ·
Oc1c(/C=N/Nc2cccc3cccnc23)ccc2ccccc12 | -4.6 | -6.4 | 0.9 | -0.3 | 22.2 | 6.1 | · | ·
CCOC(=O)N1CCC(=NNC(=O)c2ccccc2F)CC1 | -3.5 | -11.2 | 1.1 | 1.2 | 7.6 | -7.5 | · | ·
Cc1c(Cl)cccc1NC(=O)CCCn1cnc([N+](=O)[O-])n1 | 12.4 | -0.3 | 1.1 | 18.0* | -1.8 | -6.1 | 1.8 | -3.9
Cc1ccc(C(=O)NCc2ccc(N3CCN(C)CC3)cc2)cc1C | · | 0.1 | · | 21.9* | · | · | 0.5 | -8.9
CCCN(Cc1cc2cc(C)ccc2[nH]c1=O)C(=O)c1cccc([N+](=O)[O-])c1 | · | -0.6 | · | 2.8 | 21.6 | · | · | ·
Cc1ccccc1OCCSc1nc2ncnc(N)c2[nH]1 | -7.3 | -5.0 | 1.1 | -3.7 | 5.9 | -7.7 | · | ·
Cc1cc(N2CCOCC2)n2ncc(-c3ccc(Cl)cc3)c2n1 | · | 21.2 | · | 35.2* | 15.0 | · | 48.3* | 55.4*
CCc1noc(C)c1C(=O)Nc1sc(C(=O)N(C)C)c(C)c1C#N | · | -13.1 | · | -3.3 | · | · | · | ·
O=C(Nc1ccc(Br)cc1)c1ccc2ncsc2c1 | · | 0.9 | · | 43.2* | · | · | 44.6* | 28.4*
Cc1sc2ncnc(SCC(=O)c3ccc(O)cc3O)c2c1C | · | -3.2 | · | 19.3* | 16.7 | · | -10.5 | -11.4
CCCCCCn1c(=O)[nH]c2c(c1=O)CCC2 | · | 4.1 | · | -4.2 | -1.4 | · | · | ·
CN(C)c1ccc(C(=O)c2ccccc2)cc1 | 0.9 | 5.2 | 0.8 | -4.0 | 18.0 | 20.9 | · | ·
CCCN(CC(=O)Nc1ccccc1C)CC(=O)Nc1ccc(Br)cc1F | · | 4.6 | · | 4.8 | · | · | · | ·
Cc1nc2c(-c3ccc(F)cc3)c(C)nn2c(C)c1CCC(=O)NCCN1CCOCC1 | 15.6 | -11.1 | 1.1 | 39.7* | 13.0 | -7.1 | 4.2 | -0.2
Cc1nn(-c2ccccc2)c(Cl)c1/C=N/NC(=O)c1[nH]ncc1Br | · | 72.7* | · | 33.0* | · | · | 45.8* | 39.2*
Cc1cc(C(=O)CSc2nncs2)c(C)n1Cc1ccco1 | 42.7 | 28.7 | 0.3 | 22.1* | 8.6 | 73.8* | 54.9* | 40.8*
CC(=O)Nc1ccc(NC(=O)C(F)(F)F)cc1 | 4.7 | 2.2 | 1 | -0.2 | 21.3 | -1.8 | · | ·
CCCCOC(=O)CSc1nc(N)c(C#N)c(-c2ccc(OC)cc2)c1C#N | 10.0 | 1.2 | 1.1 | 24.6* | 8.2 | -9.1 | 4.6 | -6.1
SMILES | STAT3 blocker | TRAIL sens C8 | FLuc stim CS | HSP90 refold inh | PPC-1+TRAIL kill | FLuc inh counter | HSP90 confirm | luciferase ctr
COc1ccc(-c2cc(=O)[nH][nH]2)cc1 | -3.2 | -5.9 | 1.1 | 33.5* | -0.3 | -5.4 | -4.2 | -11.6
Cc1nn(-c2ccc(C(=O)O)cc2)c(N)c1-c1ccccc1 | -9.3 | 20.5 | 0.6 | 20.9* | 18.8 | 43.8 | 48.4* | -0.6
Cc1cc2nc(-c3cccnc3SCC(=O)NC(C)C)[nH]c2cc1C | -10.8 | 34.3 | 0.3 | 33.8* | 37.6 | 70.1* | -3.2 | -23.3
CC(C)Oc1cccc(C(=O)NC(=S)Nc2ccccc2)c1 | -2.0 | 11.6 | 0.7 | 22.8* | 43.4 | 32.2 | 19.5* | 8.1
O=C(O)c1ccc(NC(=S)NC(=O)c2ccc(-c3ccccc3)cc2)cc1 | 6.2 | 10.7 | 0.7 | -0.8 | 7.8 | 29.1 | · | ·
CCN(c1ccc(NC(=O)COC(=O)CCC(=O)c2ccc(F)cc2)cc1)C(C)C | 4.6 | 13.8 | 1 | 2.0 | 7.2 | -2.8 | · | ·
O=C(c1cc(-c2ccc3c(c2)OCO3)on1)N1CCCCC1 | · | 57.2* | · | 35.7* | · | · | 58.4* | 55.2*
CCN(CC)c1ccc(C2C(C(=O)OC(C)C)C(=O)CC(C)(O)C2C(=O)OC(C)C)cc1 (stereo unspecified) | 9.7 | 10.6 | 1.1 | 31.6* | 2.6 | -8.4 | 2.3 | -1.7
O=C(Nc1cccc(C(=O)O)c1)Nc1ccc2c(c1)OCO2 | · | 48.8 | · | 86.0* | · | · | 96.0* | 91.1*
C[n+]1ccc(/C=C/c2cccs2)cc1 | · | 0.7 | · | 28.3* | -12.8 | · | -0.4 | -4.1
O=C(NC1CC1)c1cc(OCC(F)(F)F)ccc1OCC(F)(F)F | 6.8 | -4.0 | 1 | -3.5 | -23.2 | 4.4 | · | ·
CC(C)C1C(=O)N(Cc2cn(CCC3OCCCO3)nn2)CCS(=O)(=O)N1Cc1ccc(-c2ccc(Cl)c(Cl)c2)cc1 (stereo unspecified) | · | 13.6 | · | · | · | · | · | ·
CNC(=O)c1ccsc1NC(=O)c1sc2ccccc2c1Cl | -3.5 | 31.8 | 0.7 | -1.1 | 5.5 | 26.1 | · | ·
COC(=O)C1=C(CN2CCc3ccccc32)NC(=O)NC1c1cc(C)ccc1C (stereo unspecified) | -10.6 | -6.1 | 1 | 7.9 | 6.8 | -1.7 | · | ·
Nc1ccccc1SSc1ccccc1N | · | -0.8 | · | 10.7 | 1.9 | · | 35.7* | 8.3
COc1ccc(/C=C/C(=O)Nc2ccccc2C(=O)O)cc1OC | 27.1 | 29.1 | 0.5 | 71.9* | 24.4 | 53.5* | 54.7* | 52.3*
COc1ccccc1/C=C/C=N/Nc1cccc(C(=O)O)c1 | · | 0.6 | · | 56.6* | · | · | 64.1* | 49.4*
COc1ccccc1N(/N=C1\Sc2ccccc2C1=O)C(C)=O | · | 49.2 | · | 70.7* | 48.4 | · | 75.9* | 34.3*
